Assay results reported in ChEMBL document CHEMBL2021791, “Synthesis, structure-activity relationships and biological evaluation of caudatin derivatives as novel anti-hepatitis B virus agents” (Bioorg Med Chem, 2012).

Key:
Hepatitis B virus [1] = assay: Antiviral activity against Hepatitis B virus infected in human HepG2(2.2.15) cells assessed as suppression of HBsAg secretion by ELISA; format: functional, organism-based
Hepatitis B virus [2] = assay: Antiviral activity against Hepatitis B virus infected in human HepG2(2.2.15) cells assessed as suppression of HbeAg secretion by ELISA; format: functional, organism-based
Hepatitis B virus [3] = assay: Antiviral activity against Hepatitis B virus infected in human HepG2(2.2.15) cells assessed as inhibition of viral DNA replication by RT-PCR analysis; format: functional, organism-based
[4] = Cytotoxicity against human HepG2(2.2.15) cells by MTT assay; format: cell-based; settings: HepG2(2.2.15) cells
Outline: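 HepG2 2.2.15 cells were exposed to compounds and viability was read by a modified MTT method. CC50 is the concentration giving 50% cytotoxicity. Values are means of at least two experiments.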

Hepatitis B virus [5] = assay: Selectivity ratio of CC50 for human HepG2(2.2.15) cells to IC50 for Hepatitis B virus infected in human HepG2(2.2.15) cells assessed as inhibition of viral replication; format: cell-based; settings: read-out: Ratio CC50/IC50
Outline: (§1)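 The selectivity index was calculated as CC50/IC50. CC50 is MTT cytotoxicity in HepG2 2.2.15 cells. No index was given where a value could not be obtained.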

Hepatitis B virus [6] = assay: Selectivity ratio of CC50 for human HepG2(2.2.15) cells to IC50 for Hepatitis B virus infected in human HepG2.2.15 cells assessed as suppression of HBsAg secretion; format: cell-based; settings: read-out: Ratio CC50/IC50; outline: as §1

SMILES	IC50 (Hepatitis B virus [1]) [µM]	IC50 (Hepatitis B virus [2]) [µM]	IC50 (Hepatitis B virus [3]) [µM]	CC50 [4] [µM]	selectivity ratio (Hepatitis B virus [5])	selectivity ratio (Hepatitis B virus [6])
C/C(=C\C(=O)O[C@@H]1C[C@@H]2[C@@]3(C)CC[C@H](O)CC3=CC[C@@]2(O)[C@@]2(O)CC[C@@](O)(C(C)O)[C@@]12C)C(C)C (some centres undefined)	307	> 1050	172	217	1.3	–
CC(=O)[C@]1(O)CC[C@@]2(O)[C@]1(C)[C@H](OC(=O)/C=C(\C)C(C)C)C[C@@H]1[C@@]3(C)CC[C@H](OC(=O)c4cccnc4)CC3=CC[C@]12O	20.8	> 1040	4.05	50.4	12.4	2.4
CC(=O)[C@]1(O)CC[C@@]2(O)[C@]1(C)[C@H](OC(=O)/C=C(\C)C(C)C)C[C@@H]1[C@@]3(C)CC[C@H](OC(=O)c4ccnn4C)CC3=CC[C@]12O	14.5	> 721	2.82	10.1	3.6	–
CC(=O)[C@]1(OC(=O)CCCC(=O)O)CC[C@@]2(O)[C@]1(C)[C@H](OC(=O)/C=C(\C)C(C)C)C[C@@H]1[C@@]3(C)CC[C@H](OC(=O)CCCC(=O)O)CC3=CC[C@]12O	> 268	> 268	> 268	> 268	–	–
CC(=O)[C@]1(O)CC[C@@]2(O)[C@]1(C)[C@H](OC(=O)/C=C(\C)C(C)C)C[C@@H]1[C@@]3(C)CCC(=O)CC3=CC(=O)[C@]12O	205	> 1630	113	155	1.4	–
CC(=O)[C@]1(O)CC[C@@]2(O)[C@]1(C)[C@H](OC(=O)/C=C(\C)C(C)C)C[C@@H]1[C@@]3(C)CC[C@H](OC(=O)c4ccc(F)nc4)CC3=CC[C@]12O	15.6	> 687	4.97	14.3	2.9	–
COCC(=O)O[C@H]1CC[C@@]2(C)C(=CC[C@]3(O)[C@@H]2C[C@@H](OC(=O)/C=C(\C)C(C)C)[C@@]2(C)[C@]3(O)CC[C@@]2(O)C(C)=O)C1	70.4	> 836	104	102	–	1.4
CC(=O)[C@]1(OC(=O)/C=C/c2cc(F)cc(F)c2)CC[C@@]2(O)[C@]1(C)[C@H](OC(=O)/C=C(\C)C(C)C)C[C@@H]1[C@@]3(C)CC[C@H](OC(=O)/C=C/c4cc(F)cc(F)c4)CC3=CC[C@]12O	> 1580	> 1580	183	> 1580	> 8.7	–
CC(=O)[C@]1(O)CC[C@@]2(O)[C@]1(C)[C@H](OC(=O)/C=C(\C)C(C)C)C[C@@H]1[C@@]3(C)CC[C@H](OC(=O)CCCC(=O)O)CC3=CC[C@]12O	> 385	> 385	289	310	1.1	–
CC(=O)[C@]1(O)CC[C@@]2(O)[C@]1(C)[C@H](OC(=O)/C=C(\C)C(C)C)C[C@@H]1[C@@]3(C)CC[C@H](OC(=O)Cc4ccncc4)CC3=CC[C@]12O	19.7	> 32.8	> 414	39.9	–	–
CC(=O)[C@]1(OC(=O)/C=C/c2ccccc2Cl)CC[C@@]2(O)[C@]1(C)[C@H](OC(=O)/C=C(\C)C(C)C)C[C@@H]1[C@@]3(C)CC[C@H](OC(=O)/C=C/c4ccccc4Cl)CC3=CC[C@]12O	599	> 257	> 148	> 538	–	1.6
CC(=O)N1CCC[C@H]1C(=O)O[C@H]1CC[C@@]2(C)C(=CC[C@]3(O)[C@@H]2C[C@@H](OC(=O)/C=C(\C)C(C)C)[C@@]2(C)[C@]3(O)CC[C@@]2(O)C(C)=O)C1	70.7	> 638	65.7	106	1.6	1.5
COc1cc(C(=O)O[C@H]2CC[C@@]3(C)C(=CC[C@]4(O)[C@@H]3C[C@@H](OC(=O)/C=C(\C)C(C)C)[C@@]3(C)[C@]4(O)CC[C@@]3(O)C(C)=O)C2)on1	201	> 1180	17	133	7.8	–
CC(=O)[C@]1(OC(=O)CCN2C(=O)c3ccccc3C2=O)CC[C@@]2(O)[C@]1(C)[C@H](OC(=O)/C=C(\C)C(C)C)C[C@@H]1[C@@]3(C)CC[C@H](OC(=O)CCN4C(=O)c5ccccc5C4=O)CC3=CC[C@]12O	> 809	> 809	> 202	> 809	–	–
CCOCC(=O)O[C@H]1CC[C@@]2(C)C(=CC[C@]3(O)[C@@H]2C[C@@H](OC(=O)/C=C(\C)C(C)C)[C@@]2(C)[C@]3(O)CC[C@@]2(O)C(C)=O)C1	68.2	> 153	13.8	116	8.4	1.7
CC(=O)[C@]1(O)CC[C@@]2(O)[C@]1(C)[C@H](OC(=O)/C=C(\C)C(C)C)C[C@@H]1[C@@]3(C)CC[C@H](OC(=O)CO)CC3=CC[C@]12O	192	147	219	136	–	–
COP(=O)(OC)O[C@H]1CC[C@@]2(C)C(=CC[C@]3(O)[C@@H]2C[C@@H](OC(=O)/C=C(\C)C(C)C)[C@@]2(C)[C@]3(O)CC[C@@]2(O)C(C)=O)C1	> 1750	> 1750	105	560	5.3	–
CC(=O)[C@]1(O)CC[C@@]2(O)[C@]1(C)[C@H](OC(=O)/C=C(\C)C(C)C)C[C@@H]1[C@@]3(C)CC[C@H](OP(=O)(Oc4ccccc4)Oc4ccccc4)CC3=CC[C@]12O	> 1940	> 1940	> 485	> 1940	–	–
CC(=O)[C@]1(O)CC[C@@]2(O)[C@]1(C)[C@H](OC(=O)/C=C(\C)C(C)C)C[C@@H]1[C@@]3(C)CC[C@H](OC(=O)CC#N)CC3=CC[C@]12O	100	> 161	7.32	122	10.5	1.2
CC(=O)[C@]1(O)CC[C@@]2(O)[C@]1(C)[C@H](OC(=O)/C=C(\C)C(C)C)C[C@@H]1[C@@]3(C)CC[C@H](O)C[C@@]34O[C@H]4C[C@]12O	189	1140	184	226	1.2	1.2
COC(=O)COCC(=O)O[C@H]1CC[C@@]2(C)C(=CC[C@]3(O)[C@@H]2C[C@@H](OC(=O)/C=C(\C)C(C)C)[C@@]2(C)[C@]3(O)CC[C@@]2(O)C(C)=O)C1	51.6	78.6	> 105	25.3	–	–
CC(=O)[C@]1(OC(=O)CCC(=O)O)CC[C@@]2(O)[C@]1(C)[C@H](OC(=O)/C=C(\C)C(C)C)C[C@@H]1[C@@]3(C)CC[C@H](OC(=O)CCC(=O)O)CC3=CC[C@]12O	653	> 966	> 241	483	–	–
COCC(=O)O[C@H]1CC[C@@]2(C)C(=CC[C@]3(O)[C@@H]2C[C@@H](OC(=O)/C=C(\C)C(C)C)[C@@]2(C)[C@]3(O)CC[C@@]2(OC(=O)COC)C(C)=O)C1	331	> 1400	288	> 1400	> 4.9	> 4.2
CC(=O)[C@]1(O)CC[C@@]2(O)[C@]1(C)[C@H](OC(=O)/C=C(\C)C(C)C)C[C@@H]1[C@@]3(C)CC[C@H](OC(=O)CN(C)C)CC3=CC[C@]12O	87.2	> 749	13.8	50.5	3.6	–
CC(=O)[C@]1(O)CC[C@@]2(O)[C@]1(C)[C@H](OC(=O)/C=C(\C)C(C)C)C[C@@H]1[C@@]3(C)CC[C@H](OC(=O)c4ccc(Br)cn4)CC3=CC[C@]12O	76.5	> 626	12.5	48.4	3.9	–
